Tests used:
[1] = biological target: Kappa-type opioid receptor (Homo sapiens, UniProt P41145); assay: Displacement of [3H]U-69593 from cloned human kappa opioid receptor
[2] = biological target: Mu-type opioid receptor (Homo sapiens, UniProt P35372); assay: Displacement of [3H]DAMGO from cloned human mu opioid receptor
[3] = biological target: Opioid receptors; delta & kappa (Homo sapiens) (UniProt P41145+P41143); assay: Selectivity for delta opioid receptor over kappa opioid receptor; type: protein assay
Sequence of Opioid receptors; delta & kappa (Homo sapiens) (P41143 whole entry, looked up): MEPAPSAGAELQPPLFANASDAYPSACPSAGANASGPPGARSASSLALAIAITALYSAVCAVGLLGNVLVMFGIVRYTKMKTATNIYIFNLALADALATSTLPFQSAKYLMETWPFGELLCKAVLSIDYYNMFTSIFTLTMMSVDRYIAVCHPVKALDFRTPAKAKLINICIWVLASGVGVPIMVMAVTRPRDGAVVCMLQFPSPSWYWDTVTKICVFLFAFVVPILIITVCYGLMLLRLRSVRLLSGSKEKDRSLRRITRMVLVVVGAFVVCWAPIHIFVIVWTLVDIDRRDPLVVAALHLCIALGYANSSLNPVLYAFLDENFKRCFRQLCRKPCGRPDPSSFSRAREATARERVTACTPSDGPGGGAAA
Sequence of Opioid receptors; delta & kappa (Homo sapiens) (P41145 whole entry, looked up): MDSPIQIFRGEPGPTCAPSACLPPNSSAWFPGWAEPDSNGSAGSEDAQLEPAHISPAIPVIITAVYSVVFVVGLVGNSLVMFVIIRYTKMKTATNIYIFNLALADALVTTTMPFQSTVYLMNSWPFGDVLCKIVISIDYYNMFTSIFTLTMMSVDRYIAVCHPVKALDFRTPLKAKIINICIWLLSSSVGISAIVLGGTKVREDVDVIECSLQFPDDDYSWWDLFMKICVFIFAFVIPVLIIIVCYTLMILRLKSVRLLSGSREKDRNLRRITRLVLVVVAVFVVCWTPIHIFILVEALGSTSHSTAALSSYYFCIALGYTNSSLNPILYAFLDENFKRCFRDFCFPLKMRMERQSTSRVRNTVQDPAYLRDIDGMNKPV

[4] = biological target: Opioid receptors; mu & delta (Homo sapiens) (UniProt P41143+P35372); assay: Selectivity for delta opioid receptor over mu opioid receptor; type: protein assay
Sequence of Opioid receptors; mu & delta (Homo sapiens) (P35372 whole entry, looked up): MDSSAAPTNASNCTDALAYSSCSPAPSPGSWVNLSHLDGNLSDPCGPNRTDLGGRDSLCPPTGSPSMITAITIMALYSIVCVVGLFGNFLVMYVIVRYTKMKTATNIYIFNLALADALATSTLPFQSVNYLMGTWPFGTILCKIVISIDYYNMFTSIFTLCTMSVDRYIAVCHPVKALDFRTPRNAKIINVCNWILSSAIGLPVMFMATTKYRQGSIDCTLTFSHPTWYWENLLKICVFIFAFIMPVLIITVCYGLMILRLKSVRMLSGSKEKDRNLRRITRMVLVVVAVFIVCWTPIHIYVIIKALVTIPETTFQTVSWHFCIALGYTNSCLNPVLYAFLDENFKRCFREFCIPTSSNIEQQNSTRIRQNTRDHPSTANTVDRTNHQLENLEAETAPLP
Sequence of Opioid receptors; mu & delta (Homo sapiens) (P41143 whole entry, looked up): as the sequence (P41143 whole entry, looked up) above

[5] = biological target: Delta-type opioid receptor (Homo sapiens, UniProt P41143); assay: Displacement of [3H]DPDPE from cloned human delta opioid receptor
Sequence of Delta-type opioid receptor (P41143 whole entry): as the sequence (P41143 whole entry, looked up) above

[6] = species on record: Mus musculus; assay: Anxiolytic activity in mouse assessed as lowest active dose by neonatal ultrasonic vocalization test; type: functional
Outline: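 Neonatal mice; read-out is the number and duration of ultrasonic calls. The value is the lowest dose tested that gave a statistically significant reduction in calls.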

[7] = species on record: Mus musculus; assay: Decrease in duration of immobility in mouse assessed as lowest active dose by tail suspension test

Sequence of Kappa-type opioid receptor (P41145 whole entry): as the sequence (P41145 whole entry, looked up) above
Sequence of Mu-type opioid receptor (P35372 whole entry): as the sequence (P35372 whole entry, looked up) above

Row | Compound | Ki [1] | Ki [2] | Ratio Ki [4] | Ki [5] | further results
1 | CCCOC(=O)N1CCC(c2ccccc2)(c2nccn2Cc2ccccc2)CC1 | > 4.65 µM | > 0.465 µM |  |  | 
2 | CCOC(=O)N1CCC(c2ccccc2)(c2nccn2Cc2cccc(OC)c2)CC1 | 0.366 µM | > 4.65 µM |  |  | 
3 | CC(C)C(=O)N1CCC(c2ccccc2)(c2nccn2Cc2ccccc2)CC1 | 0.621 µM | > 0.465 µM | > 10 | 0.048 µM | Ratio Ki [3]: 13
4 | CCCCOC(=O)N1CCC(c2ccccc2)(c2nccn2Cc2ccccc2)CC1 | 0.188 µM | > 0.465 µM |  |  | 
5 | O=C(Cc1ccccc1)N1CCC(c2ccccc2)(c2nccn2Cc2ccccc2)CC1 |  | > 0.465 µM |  |  | 
6 | O=C(c1ccccc1)N1CCC(c2ccccc2)(c2nccn2Cc2ccccc2)CC1 | 0.124 µM | > 4.65 µM |  |  | Activity [6]: < 1 mg/kg; Activity [7]: 10 mg/kg
7 | CCOC(=O)N1CCC(c2ccccc2)(c2nccn2C/C=C/c2ccccc2)CC1 |  | > 0.465 µM | > 1.6 | 0.28 µM | 
8 | CCOC(=O)N1CCC(c2ccccc2)(c2nccn2Cc2ccc(F)cc2)CC1 |  | > 0.465 µM | > 6.5 | 0.051 µM | 
9 | COCC(=O)N1CCC(c2ccccc2)(c2nccn2C(C)c2ccccc2)CC1 (stereo not drawn) | > 4.65 µM | > 4.65 µM |  |  | 
10 | COC(=O)c1cccc(Cn2ccnc2C2(c3ccccc3)CCN(C(=O)c3ccccc3)CC2)c1 |  | > 0.465 µM | > 5.5 | 0.085 µM | 
11 | COC(=O)c1ccc(Cn2ccnc2C2(c3ccccc3)CCN(C(=O)c3ccccc3)CC2)cc1 | 0.088 µM | > 4.65 µM |  |  | 
12 | CCOC(=O)N1CCC(c2ccccc2)(c2nccn2Cc2ccccn2)CC1 |  | > 0.465 µM | > 2.7 | 0.173 µM | 
13 | CC(C)(C)C(=O)N1CCC(c2ccccc2)(c2nccn2Cc2ccccc2)CC1 |  | > 4.65 µM |  |  | 
14 | COC(=O)N1CCC(c2ccccc2)(c2nccn2Cc2ccccc2)CC1 |  | > 4.65 µM |  |  | 
15 | Cc1cc(C)c(C(=O)N2CCC(c3ccccc3)(c3nccn3Cc3ccccc3)CC2)c(C)c1 |  | > 4.65 µM | > 37 | 0.125 µM | 
16 | O=C(OCc1ccccc1)N1CCC(c2ccccc2)(c2nccn2Cc2ccccc2)CC1 | 0.121 µM | > 0.465 µM |  |  | 
17 | CCC(=O)N1CCC(c2ccccc2)(c2nccn2Cc2ccccc2)CC1 |  | > 0.465 µM |  |  | 
18 | CC(C)(C)OC(=O)N1CCC(c2ccccc2)(c2nccn2Cc2ccccc2)CC1 | 0.084 µM | > 0.465 µM |  |  | 

Row | Compound | Ki [1] | Ki [2] | Ratio Ki [4] | Ki [5] | further results
19 | CC(=O)N1CCC(c2ccccc2)(c2nccn2Cc2ccccc2)CC1 | 1.01 µM | > 0.465 µM |  |  | 
20 | CCOC(=O)N1CCC(c2ccccc2)(c2nccn2C(C)c2ccccc2)CC1 (stereo not drawn) | 0.062 µM | > 0.465 µM |  |  | 
21 | CCOC(=O)N1CCC(c2ccccc2)(c2nccn2Cc2cccc(F)c2)CC1 | > 4.65 µM | > 0.465 µM |  |  | 
22 | Cc1cc(C)cc(C(=O)N2CCC(c3ccccc3)(c3nccn3Cc3ccccc3)CC2)c1 | 0.284 µM | > 0.465 µM |  |  | 
23 | O=C(c1cc(C(F)(F)F)cc(C(F)(F)F)c1)N1CCC(c2ccccc2)(c2nccn2Cc2ccccc2)CC1 |  | > 0.465 µM | > 16 | 0.029 µM | 
24 | CCOC(=O)N1CCC(c2ccccc2)(c2nccn2Cc2ccc3ccccc3c2)CC1 | 3.12 µM | > 0.465 µM | > 0.7 | 0.642 µM | Ratio Ki [3]: 4.8
25 | CC(c1ccccc1)n1ccnc1C1(c2ccccc2)CCN(C(=O)c2ccccc2)CC1 (stereo not drawn) | 0.334 µM | > 4.65 µM |  |  | 
26 | CCOC(=O)N1CCC(c2ccccc2)(c2nccn2Cc2ccc(OC)cc2)CC1 | 0.201 µM | > 4.65 µM |  |  | 
27 | O=C(C1CC1)N1CCC(c2ccccc2)(c2nccn2Cc2ccccc2)CC1 |  | > 0.465 µM | > 20 | 0.023 µM | 
28 | COCC(=O)N1CCC(c2ccccc2)(c2nccn2Cc2ccccc2)CC1 | 0.622 µM | > 0.465 µM |  |  | 
29 | COCC(=O)N1CCC(c2ccccc2)(c2nccn2Cc2ccc(C(=O)OC)cc2)CC1 | 0.065 µM | > 4.65 µM |  |  | 
30 | CCOC(=O)N1CCC(c2ccccc2)(c2nccn2Cc2ccc(C(=O)OC)cc2)CC1 | 0.025 µM | > 0.465 µM |  |  | 
31 | CCOC(=O)N1CCC(c2ccccc2)(c2nccn2Cc2ccccc2)CC1 |  |  |  |  | Activity [6]: 10 mg/kg; Activity [7]: 30 mg/kg
32 | O=C(OC1CCCCC1)N1CCC(c2ccccc2)(c2nccn2Cc2ccccc2)CC1 | 0.121 µM | > 0.465 µM | > 63 | 0.0074 µM | Ratio Ki [3]: 16
33 | CCOC(=O)N1CCC(c2ccccc2)(c2nccn2Cc2ccc(O)cc2)CC1 | 0.108 µM | > 0.465 µM |  |  | 
34 | CC(C)OC(=O)N1CCC(c2ccccc2)(c2nccn2Cc2ccccc2)CC1 | 0.201 µM | > 0.465 µM |  |  | 
35 | CCOC(=O)N1CCC(c2ccccc2)(c2nccn2CC2CCCCC2)CC1 |  | > 0.465 µM | > 3.2 | 0.147 µM | 
36 | CCN(CC)C(=O)c1ccc(Cn2ccnc2C2(c3ccccc3)CCN(C(=O)c3ccccc3)CC2)cc1 |  | > 4.65 µM | > 29 | 0.158 µM | 
